Calls of active or inactive are those of the source. No cut-off for these calls is given here.
Tests used:
HCT-116 [1] = experiment: Induction of cell cycle arrest in human HCT116 cells assessed as accumulation at G2/M phase at 30 uM after 24 hrs by propidium iodide staining-based flow cytometric analysis in presence of RNase A (reference value: 20.6%); format: functional
HCT-116 [2] = experiment: Induction of reactive oxygen species in human HCT116 cells at 15 uM after 48 hrs by DCFH-DA staining-based flow cytometric analysis (reference value: 5.1%); format: functional
Method in brief: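 HCT116 cells seeded overnight, then exposed to test compounds, alone or with NAC, for 48 h in complete medium. Loaded with 20 μM DCFH-DA for 30 min; intracellular ROS in 20 000 cells per group read by flow cytometry as histograms.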

Mus musculus = experiment: Downregulation of Skp2 in human HCT116 cells xenografted in nude mouse at 5 to 10 mg/kg, ip administered 3 times per week measured on day 41 by Western blot analysis; format: functional, organism-based; settings: HCT-116
Method in brief: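 Excised frozen xenograft tumours homogenised in lysis buffer; protein by Bradford assay, then Western blotting for Skp2 with β-actin as control.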

[3] = Downregulation of cdc2 expression in human HCT116 cells at 7.5 to 30 uM after 24 hrs by Western blot analysis; format: functional, cell-based; settings: HCT-116
Method in brief: (§1)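 HCT116 cells exposed 24 h in complete medium; lysed in RIPA buffer (pH 8.0), protein by BCA, equal loads run on 8–13% SDS-PAGE, PVDF transfer, blocked in 5% BSA/TBST, primary antibodies overnight at 4 °C, HRP secondaries 2 h RT, ECL detection; β-actin as loading control.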

HCT-116 [4] = experiment: Induction of apoptosis in human HCT116 cells assessed as early apoptotic cells at 7.5 uM after 48 hrs by annexin V-FITC/propidium iodide staining-based flow cytometric analysis (reference value: 1.6%); format: functional
HCT-116 [5] = experiment: Induction of cell cycle arrest in human HCT116 cells assessed as accumulation at sub-G1 phase after 24 hrs by propidium iodide staining-based flow cytometric analysis in presence of RNase; format: functional
HCT-116 [6] = experiment: Induction of apoptosis in human HCT116 cells assessed as increase in Bim expression after 48 hrs by Western blot analysis; format: functional, cell-based
Method in brief: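 Cells treated for 48 h and lysed in RIPA buffer (pH 8.0). Total protein was measured by BCA, and equal protein was resolved on 8−13% SDS-PAGE and moved to PVDF. Membranes were blocked in 5% BSA/TBST and given primary antibody overnight at 4 °C, then an HRP secondary for 2 h at RT. Detection by enhanced chemiluminescence.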

[7] = Antiproliferative activity against p53-null human HCT116 cells assessed as cell viability after 72 hrs by SRB assay; format: functional, cell-based; settings: HCT-116, 72 h
Method in brief: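 p53 wild-type and p53-null HCT116 cells in 96-well plates treated 72 h; SRB assay (TCA fix, SRB stain, Tris pH 10.0 solubilisation, A515); viability vs solvent control, IC50 by nonlinear regression.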

HCT-116 [8] = experiment: Induction of cell cycle arrest in human HCT116 cells assessed as accumulation at S phase at 15 uM after 48 hrs by propidium iodide staining-based flow cytometric analysis in presence of RNase A (reference value: 16.2%); format: functional
HCT-116 [9] = experiment: Induction of apoptosis in human HCT116 cells assessed as early apoptotic cells at 30 uM after 48 hrs by annexin V-FITC/propidium iodide staining-based flow cytometric analysis in presence of NAC (reference value: 1.1%); format: functional
[10] = biological target: Serine-protein kinase ATM/ATR (Homo sapiens) (UniProt Q13315+Q13535); experiment: Activation of ATM/ATR in human HCT116 cells assessed as downregulation of cdc25C level after 24 hrs by Western blot analysis; format: cell-based; settings: HCT-116; method in brief: as §1
[11] = Downregulation of cyclin A expression in human HCT116 cells at 7.5 to 30 uM after 24 hrs by Western blot analysis; format: functional, cell-based; settings: HCT-116; method in brief: as §1
HCT-116 [12] = experiment: Induction of cell cycle arrest in human HCT116 cells assessed as accumulation at G2/M phase at 7.5 uM after 24 hrs by propidium iodide staining-based flow cytometric analysis in presence of RNase A (reference value: 20.6%); format: functional
HCT-116 [13] = experiment: Induction of apoptosis in human HCT116 cells assessed as cleaved PARP level at 30 uM up to 24 hrs by Western blot analysis; format: functional, cell-based
HCT-116 [14] = experiment: Induction of apoptosis in human HCT116 cells assessed as late apoptotic cells at 30 uM after 48 hrs by annexin V-FITC/propidium iodide staining-based flow cytometric analysis in presence of NAC (reference value: 7.2%); format: functional
HCT-116 [15] = experiment: Increase in p21 expression in human HCT116 cells after 24 hrs by western blot analysis; format: functional, cell-based; method in brief: as §1
HCT-116 [16] = experiment: Reduction in histone H3 Lys9 acetylation in human HCT116 cells at 7.5 to 30 uM after 24 hrs by Western blot analysis; format: functional, cell-based
[17] = biological target: Cyclin-dependent kinase inhibitor 1B/S-phase kinase-associated protein 2 (Homo sapiens) (UniProt Q13309+P46527); experiment: Inhibition of Skp2/p27 protein interaction in human HCT116 cells after 24 hrs by immunoprecipitation assay; format: cell-based; settings: HCT-116
Method in brief: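 Protein measured by Bradford. Equal protein incubated with Protein G sepharose and the capture antibody (anti-p53, anti-Cul-1 or anti-Skp2) overnight at 4 °C. Bead eluates boiled in Laemmli/2-mercaptoethanol and analysed by Western blot.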

HCT-116 [18] = experiment: Induction of cell cycle arrest in human HCT116 cells assessed as accumulation at sub-G1 phase at 7.5 uM after 24 hrs by propidium iodide staining-based flow cytometric analysis in presence of RNase A (reference value: 1.5%); format: functional
HCT-116 [19] = experiment: Induction of apoptosis in human HCT116 cells assessed as viable cells at 30 uM after 48 hrs by annexin V-FITC/propidium iodide staining-based flow cytometric analysis (reference value: 87.4%); format: functional; settings: HCT-116, 48 h, read-out: Activity
CAKI-1 = experiment: Antiproliferative activity against human CAKI-1 cells after 24 to 72 hrs by SRB assay; format: functional, cell-based
Method in brief: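 Cells grown in 96-well plates (RPMI 1640; MRC-5 in MEM, 10% FBS, antibiotics) with compound […]; fixed in 10% TCA 30 min at 4 °C, stained 0.4% SRB in 1% acetic acid 1 h, dye dissolved in 10 mM Tris pH 10.0, A515 read; viability as % of solvent control, IC50 by nonlinear regression; mean of three independent experiments.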

HCT-116 [20] = experiment: Induction of apoptosis in human HCT116 cells assessed as decrease in Bcl-xL expression at 7.5 to 30 uM after 48 hrs by Western blot analysis; format: functional, cell-based
Method in brief: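 HCT116 cells exposed 48 h; Western blot of RIPA lysates (BCA quantification, SDS-PAGE, PVDF, overnight primary antibodies at 4 °C, HRP secondary, ECL).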

HCT-116 [21] = experiment: Induction of apoptosis in human HCT116 cells assessed as cleaved PARP level at 30 uM up to 48 hrs by Western blot analysis in presence of NAC
HCT-116 [22] = experiment: Induction of cell cycle arrest in human HCT116 cells assessed as accumulation at sub-G1 phase at 7.5 uM after 48 hrs by propidium iodide staining-based flow cytometric analysis in presence of RNase A (reference value: 6.5%); format: functional
[23] = Upregulation of MDM2 expression in p53-null human HCT116 cells at 7.5 to 30 uM after 24 hrs by Western blot analysis; format: functional, cell-based; settings: HCT-116

Chain of Cyclin-dependent kinase inhibitor 1B/S-phase kinase-associated protein 2 (Homo sapiens) (P46527 whole entry, looked up): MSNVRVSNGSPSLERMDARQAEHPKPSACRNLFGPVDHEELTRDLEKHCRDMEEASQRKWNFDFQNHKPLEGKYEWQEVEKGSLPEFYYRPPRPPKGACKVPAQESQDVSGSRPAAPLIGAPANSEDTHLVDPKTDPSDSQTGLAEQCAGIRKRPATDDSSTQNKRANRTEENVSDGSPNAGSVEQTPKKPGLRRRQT
Chain of Cyclin-dependent kinase inhibitor 1B/S-phase kinase-associated protein 2 (Homo sapiens) (Q13309 whole entry, looked up): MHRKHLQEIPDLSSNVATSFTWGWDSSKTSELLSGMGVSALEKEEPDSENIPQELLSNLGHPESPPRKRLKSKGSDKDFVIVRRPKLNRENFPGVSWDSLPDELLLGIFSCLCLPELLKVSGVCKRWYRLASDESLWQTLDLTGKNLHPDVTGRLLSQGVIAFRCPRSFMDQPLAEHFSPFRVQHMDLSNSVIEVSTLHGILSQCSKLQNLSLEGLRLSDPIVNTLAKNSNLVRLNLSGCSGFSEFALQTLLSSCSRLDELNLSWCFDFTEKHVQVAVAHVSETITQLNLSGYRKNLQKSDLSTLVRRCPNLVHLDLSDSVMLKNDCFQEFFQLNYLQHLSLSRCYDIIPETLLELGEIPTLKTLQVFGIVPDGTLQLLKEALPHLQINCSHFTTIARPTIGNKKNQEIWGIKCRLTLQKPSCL

Compound: O=C/C=C/c1ccc2c(c1)O[C@@H](CO)[C@H](c1ccc(O)c(O)c1)O2 [AMERICANIN A]
- Activity (HCT-116 [1]): 38.9%
- Activity (HCT-116 [2]): 7.9%
- Activity (Mus musculus): Active
- Activity [3]: Active
- Activity (HCT-116 [4]): 3%
- Activity (HCT-116 [5]): Dose-dependent effect
- Activity (HCT-116 [6]): Dose-dependent effect
- IC50 [7]: 7.8 µM
- Activity (HCT-116 [8]): 8.2%
- Activity (HCT-116 [9]): 2.7%
- Activity [10]: Dose-dependent effect
- Activity [11]: Active
- Activity (HCT-116 [12]): 27.5%
- Activity (HCT-116 [13]): Active
- Activity (HCT-116 [14]): 18.9%
- Activity (HCT-116 [15]): Dose-dependent effect
- Activity (HCT-116 [16]): Active
- inhibition [17]: inactive
- Activity (HCT-116 [18]): 1.9%
- viability at 30 µM (HCT-116 [19]): 51.4%
- IC50 (CAKI-1): 66.4 µM
- Activity (HCT-116 [20]): Active
- Activity (HCT-116 [21]): inactive
- Activity (HCT-116 [22]): 7.6%
- Activity [23]: Active

From ChEMBL document CHEMBL3758106, “Antitumor Activity of Americanin A Isolated from the Seeds of Phytolacca americana by Regulating the ATM/ATR Signaling Pathway and the Skp2-p27 Axis in Human Colon Cancer Cells” (J Nat Prod, 2015)
